Tests used:
[1] = Growth inhibition of human HREC cells assessed as reduction in cell number after 48 hrs by alamarBlue based fluorescence assay; assay type: functional
Summary of the method: (§1)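 Cells (2,500 per well in growth medium) were allowed 24 h, then exposed 48 h to compound over 0.5 nM–500 μM. alamarBlue was added and fluorescence read 4 h later (ex 560/em 590 nm). Dose-response curves were fitted relative to DMSO control; compounds not reducing cell number ≥50% at the top concentration were reported as GI50 >100 μM.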

[2] = Growth inhibition of human HUVEC cells assessed as reduction in cell number after 48 hrs by alamarBlue based fluorescence assay; summary of the method: as §1
[3] = Growth inhibition of human 92-1 cells assessed as reduction in cell number after 48 hrs by alamarBlue based fluorescence assay; assay type: functional; summary of the method: as §1
Y79 = experiment: Growth inhibition of human Y79 cells assessed as reduction in cell number after 48 hrs by alamarBlue based fluorescence assay; assay type: functional; conditions: Y79, 48 h; summary of the method: as §1

Structure (SMILES) | GI50 [1] [µM] | GI50 at 48 h [2] [µM] | GI50 [3] [µM] | GI50 (Y79) [µM]
COc1ccc(CC2COc3cc(OC)c(OC)c(OC)c3C2=O)cc1OC(=O)[C@H](Cc1ccccc1)NS(=O)(=O)c1ccc(C)cc1 (some centres not stated) | 1.5 | 22 | > 100 | > 100
COc1ccc(CC2COc3cc(OC)c(OC)c(O)c3C2=O)cc1O (configuration not stated) | > 100 | 44 | > 100 | > 100
COc1cc(OC)c2c(c1)OCC(Cc1ccc(OC)c(O)c1)C2=O (configuration not stated) | 1.6 | 2.5 | > 100 | 4.2
CCCCNC(=O)N[C@@H](Cc1ccccc1)C(=O)Oc1cc(CC2COc3cc(OC)c(OC)c(OC)c3C2=O)ccc1OC (some centres not stated) | 1.4 | > 100 | > 100 | 64
COc1ccc(CC2COc3cc(OC)c(OC)c(OC)c3C2=O)cc1OC(=O)[C@H](Cc1ccccc1)NC(=O)OCc1ccccc1 (some centres not stated) | 0.14 | > 100 | > 100 | > 100
CC[C@H](C)[C@H](NC(=O)OC(C)(C)C)C(=O)Oc1cc(CC2COc3cc(OC)c(OC)c(OC)c3C2=O)ccc1OC (some centres not stated) | 3.1 | > 100 | > 100 | 24
COc1ccc(CC2COc3cc(O)c(OC)c(O)c3C2=O)cc1O (configuration not stated) | 0.22 | 0.38 | 48 | 9.8
COc1ccc(CC2COc3cc(OC)c(OC)c(OC)c3C2=O)cc1OC(=O)[C@H](CC(C)C)NC(=O)OC(C)(C)C (some centres not stated) | 0.13 | > 100 | > 100 | > 100
COC(=O)c1cc(/C=C2\COc3cc(OC)c(OC)c(OC)c3C2=O)ccc1OC | 5.6 | 3.2 | > 100 | 6.1
COc1ccc(CC2COc3cc(O)c(OC)c(OC)c3C2=O)cc1O (configuration not stated) | > 100 | > 100 | > 100 | > 100
COc1ccc(CC2COc3cc(OC)c(OC)c(OC)c3C2=O)cc1C(=O)O (configuration not stated) | > 100 | 92 | > 100 | > 100
COC(=O)c1cc(CC2COc3cc(OC)c(OC)c(OC)c3C2=O)ccc1OC (configuration not stated) | 18 | 17 | > 100 | 40
COc1ccc(/C=C2\COc3cc(OC)c(OC)c(OC)c3C2=O)cc1O | 46 | 5.6 | 0.22 | 44
C=CCOc1ccc(C[C@H](NC(=O)OC(C)(C)C)C(=O)Nc2cc(CC3COc4cc(OC)c(OC)c(OC)c4C3=O)ccc2OC)cc1 (some centres not stated) | 13 | 4.5 | 1.9 | 2.5
COc1ccc(CC2COc3cc(OC)c(OC)c(OC)c3C2=O)cc1OC(=O)CCc1ccccc1 (configuration not stated) | 0.22 | 38 | > 100 | > 100
COc1ccc(/C=C2\COc3cc(OC)c(OC)c(OC)c3C2=O)cc1OCc1ccccc1 | 4.3 | 16 | 3.5 | 33
C=CCOc1ccc(C[C@H](NC(=O)OC(C)(C)C)C(=O)Oc2cc(CC3COc4cc(OC)c(OC)c(OC)c4C3=O)ccc2OC)cc1 (some centres not stated) | 0.16 | 0.091 | > 100 | 52
COc1ccc(/C=C2\COc3cc(OC)c(OC)c(OC)c3C2=O)cc1[N+](=O)[O-] | 4.8 | 15 | 12 | 2.2
COc1cc2c(c(OC)c1OC)C(=O)C(Cc1ccccc1)CO2 (configuration not stated) | > 100 | > 100 | > 100 | > 100

Structure (SMILES) | GI50 [1] [µM] | GI50 at 48 h [2] [µM] | GI50 [3] [µM] | GI50 (Y79) [µM]
COc1cc(OC)c2c(c1)OC/C(=C\c1ccc(OC)c(O)c1)C2=O | 42 | 15 | > 100 | 14
COc1ccc(CC2COc3cc(OC)c(OC)c(OC)c3C2=O)cc1OC(=O)[C@H](CCc1ccccc1)NC(=O)OC(C)(C)C (some centres not stated) | 0.17 | > 100 | > 100 | > 100
COc1cc2c(c(OC)c1OC)C(=O)/C(=C/c1ccc(O)c(O)c1)CO2 | 7.6 | 5 | 9.5 | 4
COc1ccc(CC2COc3cc(OC)c(OC)c(OC)c3C2=O)cc1OC(=O)/C=C/c1ccccc1 (configuration not stated) | 0.17 | > 100 | > 100 | > 100
COc1ccc(CC2COc3cc(OC)c(OC)c(OC)c3C2=O)cc1O (configuration not stated) | 2 | 12 | > 100 | > 100
CCNC(=O)N[C@@H](Cc1ccccc1)C(=O)Oc1cc(CC2COc3cc(OC)c(OC)c(OC)c3C2=O)ccc1OC (some centres not stated) | 1 | 34 | 98 | 48
CCN(CC)C(=O)Oc1cc(CC2COc3cc(OC)c(OC)c(OC)c3C2=O)ccc1OC (configuration not stated) | 49 | > 100 | > 100 | 24
COc1cc2c(c(OC)c1OC)C(=O)/C(=C/c1ccc(OCc3ccccc3)c(OCc3ccccc3)c1)CO2 | 72 | 43 | > 100 | 32
COc1ccc(/C=C2\COc3cc(OC)c(OC)c(OC)c3C2=O)cc1F | 2.8 | 7.6 | 7 | 9.8
COc1ccc(CC2COc3cc(OC)c(OC)c(OC)c3C2=O)cc1OC(=O)[C@H](Cc1ccc(OCc2ccccc2)cc1)NC(=O)OC(C)(C)C (some centres not stated) | 0.51 | > 100 | > 100 | > 100
C=CCOc1cc(/C=C2\COc3cc(OC)c(OC)c(OC)c3C2=O)ccc1OC | 3.9 | 12 | 1.1 | 2.8
COc1cc(/C=C2\COc3cc(OC)c(OC)c(OC)c3C2=O)ccc1OCc1ccccc1 | 35 | 52 | 68 | 14
COc1ccc(CC2COc3cc(OC)c(O)c(O)c3C2=O)cc1O (configuration not stated) | 45 | 18 | 10 | > 100
COc1ccc(CC2COc3cc(OC)c(OC)c(OC)c3C2=O)cc1NC(=O)[C@H](Cc1ccccc1)NC(=O)OC(C)(C)C (some centres not stated) | 22 | 8.6 | 3.1 | 4.7
COc1cc(/C=C2\COc3cc(OC)c(OC)c(OC)c3C2=O)ccc1O | 3.3 | 6.2 | 26 | 5.2
COc1ccc(CC2COc3cc(OC)c(OC)c(OC)c3C2=O)cc1OC(=O)c1ccccc1 (configuration not stated) | 0.65 | > 100 | > 100 | > 100
COc1ccc(CC2COc3cc(OC)c(OC)c(OC)c3C2=O)cc1OCc1ccccc1 (configuration not stated) | 22 | > 100 | 61 | 20
COc1ccc(CC2COc3cc(OC)c(OC)c(OC)c3C2=O)cc1N (configuration not stated) | 1.1 | 0.51 | > 100 | > 100
COc1ccc(CC2COc3cc(OC)c(OC)c(OC)c3C2=O)cc1NC(=O)[C@H](Cc1ccc(OCc2ccccc2)cc1)NC(=O)OC(C)(C)C (some centres not stated) | > 100 | > 100 | > 100 | 0.39
